According to ChEMBL document CHEMBL4346727, “Synthesis and pharmacological evaluation of novel N-Mannich bases derived from 5,5-diphenyl and 5,5-di(propan-2-yl)imidazolidine-2,4-dione core” (Bioorg Med Chem Lett, 2019):
The source made the active and inactive calls. The rule behind the calls is not given here.

Assays:
Rattus norvegicus [1] = assay: Anticonvulsant activity in po dosed Sprague-Dawley rat assessed as time to peak effect on protection against subcutaneous pentylenetetrazole-induced seizures; assay type: functional
Mus musculus [2] = assay: Antiallodynic activity in CD1 mouse assessed as reduction in oxaliplatin-induced neuropathic pain in early phase by measuring paw withdrawal force at 11 mg/kg, ip measured after 3 hrs by Von Frey test relative to untreated control; assay type: functional; parameters: scale not given: the % may be the effect or the level left
[3] = Neurotoxicity in ip dosed CD1 mouse assessed as time to peak effect by rotarod test; assay type: toxicity, organism-based; conditions: in vivo
[4] = Neurotoxicity in ip dosed CD1 mouse model by rotarod test; assay type: toxicity, organism-based; conditions: in vivo
[5] = Neurotoxicity in CD1 mouse at 25 mg/kg, ip measured after 1 hr by rotarod test; conditions: in vivo
Rattus norvegicus [6] = assay: Anticonvulsant activity in po dosed Sprague-Dawley rat assessed as time to peak effect on protection against 32 mA current-induced seizure by 6 Hz psychomotor seizure test; assay type: functional
Mus musculus [7] = assay: […] in CD1 mouse model assessed as formalin-induced nociception by measuring AUC during acute phase at 11 mg/kg, ip measured for 5 mins by formalin test relative to control; assay type: functional
Mus musculus [8] = assay: Anticonvulsant activity in CD1 mouse assessed as protection against subcutaneous pentylenetetrazole-induced seizures at 300 mg/kg, ip and measured after 4 hrs; assay type: functional, organism-based
In short: (§1)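 Mice were screened after intraperitoneal doses of 30, 100 and 300 mg/kg in the maximal electroshock and subcutaneous pentylenetetrazole tests, examined at 0.5 and 4 h. The value recorded is the minimum dose showing activity. No activity up to 300 mg/kg is scored as absent.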

Rattus norvegicus [9] = assay: Anticonvulsant activity in po dosed Sprague-Dawley rat assessed as time to peak effect on protection against 150 mA current-induced seizures; assay type: functional
In short: (§2)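 Median effective doses were quantified in the maximal electroshock, subcutaneous pentylenetetrazole and 6 Hz tests after intraperitoneal dosing in mice or oral dosing in rats, at the time of peak effect. ED50 values are reported with ranges in parentheses.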

[10] = Neurotoxicity in ip dosed CD1 mouse and measured after 0.5 hrs by rotarod test; assay type: toxicity, organism-based; conditions: in vivo
In short: (§3)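 Mice dosed intraperitoneally at 30, 100 and 300 mg/kg, then tested on the rotarod at 0.5 h and 4 h. The value recorded is the minimum dose at which neurotoxicity appeared. A dash means no neurotoxicity at the top dose of 300 mg/kg.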

[11] = Neurotoxicity in po dosed Sprague-Dawley rat assessed as time to peak effect by rotarod test; assay type: toxicity, organism-based; conditions: in vivo
Mus musculus [12] = assay: Anticonvulsant activity in CD1 mouse assessed as protection against 32 mA current-induced seizure at 100 mg/kg, ip measured after 2 hrs by 6 Hz psychomotor seizure test
[13] = Neurotoxicity in CD1 mouse at 25 mg/kg, ip measured after 15 mins by rotarod test; conditions: in vivo, 0.25 h
Mus musculus [14] = assay: Anti-inflammatory activity in CD1 mouse model assessed as formalin-induced nociception by measuring AUC during inflammatory phase at 11 mg/kg, ip measured for 5 mins by formalin test relative to control; assay type: functional
Mus musculus [15] = assay: Anticonvulsant activity in CD1 mouse assessed as protection against 32 mA current-induced seizure at 100 mg/kg, ip measured after 4 hrs by 6 Hz psychomotor seizure test
Mus musculus [16] = assay: Anticonvulsant activity in CD1 mouse assessed as protection against 32 mA current-induced seizure at 25 mg/kg, ip measured after 2 hrs by 6 Hz psychomotor seizure test
Mus musculus [17] = assay: Anticonvulsant activity in CD1 mouse assessed as protection against 32 mA current-induced seizure at 25 mg/kg, ip measured after 4 hrs by 6 Hz psychomotor seizure test
Mus musculus [18] = assay: Anticonvulsant activity in ip dosed CD1 mouse assessed as protection against 50 mA current-induced seizure and measured after 4 hrs by maximal electroshock seizure test; assay type: functional; conditions: read-out: MED; in short: as §1
Mus musculus [19] = assay: Anticonvulsant activity in CD1 mouse assessed as protection against 32 mA current-induced seizure at 50 mg/kg, ip measured after 1 hr by 6 Hz psychomotor seizure test
[20] = Neurotoxicity in CD1 mouse at 50 mg/kg, ip measured after 1 hr by rotarod test; conditions: in vivo
[21] = Protection index, ratio of TD50 for neurotoxicity in ip dosed CD1 mouse by rotarod test to ED50 for anticonvulsant activity in ip dosed CD1 mouse by maximal electroshock seizure test; assay type: toxicity, organism-based; conditions: in vivo, read-out: Ratio TD50/ED50
Mus musculus [22] = assay: Anticonvulsant activity in CD1 mouse assessed as protection against 32 mA current-induced seizure at 25 mg/kg, ip measured after 1 hr by 6 Hz psychomotor seizure test
[23] = Neurotoxicity in ip dosed CD1 mouse and measured after 4 hrs by rotarod test; assay type: toxicity, organism-based; conditions: in vivo; in short: as §3
Rattus norvegicus [24] = assay: Anticonvulsant activity in po dosed Sprague-Dawley rat assessed as protection against 150 mA current-induced seizures; assay type: functional; in short: as §2
[25] = Neurotoxicity in CD1 mouse at 25 mg/kg, ip measured after 2 hrs by rotarod test; conditions: in vivo
Mus musculus [26] = assay: Anticonvulsant activity in ip dosed CD1 mouse assessed as protection against 50 mA current-induced seizure and measured after 0.5 hrs by maximal electroshock seizure test; assay type: functional; conditions: read-out: MED; in short: as §1
[27] = Neurotoxicity in Sprague-Dawley rat at 30 mg/kg, po measured after 15 mins by rotarod test; assay type: toxicity, organism-based; conditions: in vivo, 0.25 h
In short: (§4)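 Rats given one oral dose of 30 mg/kg and tested on the rotarod at 0.25, 0.5, 1, 2, 4 and 6 h.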

[28] = Neurotoxicity in CD1 mouse at 50 mg/kg, ip measured after 4 hrs by rotarod test; conditions: in vivo
[29] = Neurotoxicity in CD1 mouse at 100 mg/kg, ip and measured after 0.5 to 4 hrs by rotarod test; assay type: toxicity, organism-based; conditions: in vivo
In short: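 Rotarod neurotoxicity screen in mice after intraperitoneal dosing. For the 6 Hz series the count is mice out of four showing neurotoxicity, scored as inability to grasp the rotarod or muscle spasms, at 0.25–4 h. For the initial screen the minimum toxic dose is taken from 30, 100 and 300 mg/kg at 0.5 and 4 h.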

[30] = Neurotoxicity in CD1 mouse at 50 mg/kg, ip measured after 30 mins by rotarod test; conditions: in vivo, 0.5 h
[31] = Neurotoxicity in Sprague-Dawley rat at 30 mg/kg, po measured after 4 hr by rotarod test; assay type: toxicity, organism-based; conditions: in vivo; in short: as §4
Mus musculus [32] = assay: Anticonvulsant activity in ip dosed CD1 mouse assessed as time to peak effect on protection against 32 mA current-induced seizure by 6 Hz psychomotor seizure test; assay type: functional; in short: as §2
Mus musculus [33] = assay: Antiallodynic activity in CD1 mouse assessed as reduction in oxaliplatin-induced neuropathic pain in late phase by measuring paw withdrawal force at 11 mg/kg, ip measured after 7 days by Von Frey test relative to untreated control; assay type: functional; parameters: scale not given: the % may be the effect or the level left

Structure (SMILES): CN1CCN(CN2C(=O)NC(c3ccccc3)(c3ccccc3)C2=O)CC1
- Time (Rattus norvegicus [1]): 2 h
- Activity (Mus musculus [2]): 53%
- Time [3]: 1 h
- TD50 [4]: 75.5 mg/kg
- Activity [5]: Non-Toxic
- Time (Rattus norvegicus [6]): 2 h
- Activity (Mus musculus [7]): 67.52%
- Activity (Mus musculus [8]): inactive
- Time (Rattus norvegicus [9]): 2 h
- minimal neurotoxic dose [10]: 100 mg/kg
- Time [11]: 2 h
- Activity (Mus musculus [12]): Active
- Activity [13]: Non-Toxic
- Activity (Mus musculus [14]): 90.3%
- Activity (Mus musculus [15]): Active
- Activity (Mus musculus [16]): inactive
- Activity (Mus musculus [17]): inactive
- minimal effective dose (Mus musculus [18]): 10 mg/kg
- Activity (Mus musculus [19]): Active
- Activity [20]: Non-Toxic
- selectivity ratio [21]: 6.78
- Activity (Mus musculus [22]): Active
- MTC [23]: 100 mg/kg
- ED50 (Rattus norvegicus [24]): 38.5 mg/kg
- Activity [25]: Non-Toxic
- minimal effective dose (Mus musculus [26]): 10 mg/kg
- Activity [27]: Non-Toxic
- Activity [28]: Non-Toxic
- Activity [29]: Toxic
- Activity [30]: Non-Toxic
- Activity [31]: Non-Toxic
- Time (Mus musculus [32]): 1 h
- Activity (Mus musculus [33]): 61%
